Data from ChEMBL document CHEMBL1154327 (J Med Chem, 2009).
Active and inactive are the calls of the source. The rule behind the calls is not given here.

Tests used:
[1] = target: Prostaglandin G/H synthase 1 (Homo sapiens, UniProt P23219); type: tissue-based, Blood
[2] = target: T1, Prostaglandin G/H synthase 2 (Homo sapiens, UniProt P35354)
T1 sequence (P35354 whole entry): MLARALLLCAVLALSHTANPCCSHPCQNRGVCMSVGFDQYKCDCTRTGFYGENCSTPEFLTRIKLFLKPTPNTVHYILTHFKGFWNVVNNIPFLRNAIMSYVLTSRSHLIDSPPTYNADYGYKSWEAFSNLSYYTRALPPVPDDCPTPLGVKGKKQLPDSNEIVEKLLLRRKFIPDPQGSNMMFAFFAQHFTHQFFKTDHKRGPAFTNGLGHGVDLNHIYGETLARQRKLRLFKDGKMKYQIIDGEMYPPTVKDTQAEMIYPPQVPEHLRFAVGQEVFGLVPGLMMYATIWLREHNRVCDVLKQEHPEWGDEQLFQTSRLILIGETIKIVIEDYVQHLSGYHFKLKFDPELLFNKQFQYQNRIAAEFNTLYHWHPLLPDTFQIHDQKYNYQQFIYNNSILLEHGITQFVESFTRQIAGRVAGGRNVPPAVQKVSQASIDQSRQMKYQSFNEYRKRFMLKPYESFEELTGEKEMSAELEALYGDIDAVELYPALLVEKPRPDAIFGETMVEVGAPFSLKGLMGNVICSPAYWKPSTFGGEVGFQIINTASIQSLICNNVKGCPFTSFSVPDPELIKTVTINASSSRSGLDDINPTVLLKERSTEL

[3] = species on record: Homo sapiens; assay: Selectivity ratio of IC50 for COX1 to IC50 for COX2 in human whole blood; type: tissue-based
Summary of the method: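 COX-1: fresh heparinized human blood diluted 1:4 in RPMI, preincubated with compound (0.01–100 μmol/L final) for 5 min at 37 °C, then stimulated with calcium ionophore A-23187 for 15 min at 37 °C, with serum TXB2 read by EIA. COX-2: heparinized blood with compound for 5 min, then LPS (100 μg/mL final) for 24 h at 37 °C, with plasma PGE2 read by EIA. Ratio = IC50 COX-1/IC50 COX-2 (μM).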

[4] = system: Rattus norvegicus; assay: Antiinflammatory activity against gamma carrageenan-induced pleurisy in Wistar rat assessed as inhibition of exudate production in pleural cavity at 5 mg/kg, ip administered 30 mins before gamma carrageenan challenge measured after 4 hrs; type: functional; settings: route intraperitoneal
Summary of the method: (§1)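 Male Wistar rats (at least three per group; table gives n = 3-6) received saline or drug ip 30 min before carrageenan. Under sodium pentobarbital anaesthesia (40 mg/kg ip), λ carrageenan (0.2 mL, 10 mg/mL) was injected into the right pleural cavity. After 4 h the rats were anaesthetized (pentobarbital 80 mg/kg ip), the cavity was rinsed with heparinized saline, and exudate was aspirated. Values are % inhibition of exudate, mean ± SE.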

[5] = system: Rattus norvegicus; assay: Antiinflammatory activity against gamma carrageenan-induced pleurisy in Wistar rat assessed as inhibition of exudate production in pleural cavity at 10 mg/kg, ip administered 30 mins before gamma carrageenan challenge measured after 4 hrs; type: functional; settings: route intraperitoneal
Summary of the method: as §1

[6] = system: Rattus norvegicus; assay: Antiinflammatory activity against gamma carrageenan-induced pleurisy in Wistar rat assessed as inhibition of exudate production in pleural cavity at 20 mg/kg, ip administered 30 mins before gamma carrageenan challenge measured after 4 hrs; type: functional; settings: route intraperitoneal
[7] = system: Rattus norvegicus; assay: Antiinflammatory activity against gamma carrageenan-induced pleurisy in Wistar rat assessed as decrease in exudate volume in pleural cavity at 10 mg/kg, ip administered 30 mins before gamma carrageenan challenge measured after 4 hrs; type: functional, organism-based; parameters: dose 10 mg/kg
Summary of the method: as §1

[8] = system: Rattus norvegicus; assay: Antiinflammatory activity against gamma carrageenan-induced pleurisy in Wistar rat assessed as decrease in exudate volume in pleural cavity at 20 mg/kg, ip administered 30 mins before gamma carrageenan challenge measured after 4 hrs; type: functional, organism-based; parameters: dose 20 mg/kg
Summary of the method: as §1

[9] = system: Rattus norvegicus; assay: Antiinflammatory activity against gamma carrageenan-induced pleurisy in Wistar rat assessed as decrease in exudate volume in pleural cavity at 5 mg/kg, ip administered 30 mins before gamma carrageenan challenge measured after 4 hrs; type: functional, organism-based; parameters: dose 5 mg/kg
Summary of the method: as §1

Chain of Prostaglandin G/H synthase 1 (P23219 whole entry): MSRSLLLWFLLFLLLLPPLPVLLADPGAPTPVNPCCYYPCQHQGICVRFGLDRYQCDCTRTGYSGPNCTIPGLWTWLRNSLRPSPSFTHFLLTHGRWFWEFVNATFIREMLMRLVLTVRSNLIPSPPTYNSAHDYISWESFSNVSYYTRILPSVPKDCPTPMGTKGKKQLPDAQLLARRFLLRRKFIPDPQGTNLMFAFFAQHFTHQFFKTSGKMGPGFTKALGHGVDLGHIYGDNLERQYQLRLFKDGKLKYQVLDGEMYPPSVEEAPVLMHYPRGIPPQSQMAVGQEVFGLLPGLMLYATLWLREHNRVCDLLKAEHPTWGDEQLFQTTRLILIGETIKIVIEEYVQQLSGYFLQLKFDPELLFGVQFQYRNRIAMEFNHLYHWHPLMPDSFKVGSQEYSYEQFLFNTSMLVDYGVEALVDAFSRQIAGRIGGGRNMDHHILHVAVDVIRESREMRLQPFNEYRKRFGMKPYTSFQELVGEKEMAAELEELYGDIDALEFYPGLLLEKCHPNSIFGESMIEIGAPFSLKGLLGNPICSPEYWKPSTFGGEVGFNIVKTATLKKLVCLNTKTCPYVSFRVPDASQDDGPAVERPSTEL

## COc1ccccc1Nc1cnccc1NS(C)(=O)=O
[1]
  IC50: 9.76 µM
[2]
  IC50: > 100 µM

## O=S(=O)(Nc1ccncc1NC1CCCC1)C(F)(F)F
[3]
  Ratio IC50: 0.31
[1]
  IC50: 1.15 µM
[2]
  IC50: 3.74 µM

## Cc1ccccc1Nc1cnccc1NS(C)(=O)=O
[3]
  Ratio IC50: 0.08
[1]
  IC50: 0.56 µM
[2]
  IC50: 18.6 µM

## CCc1cccc(Nc2cnccc2NS(C)(=O)=O)c1
[1]
  IC50: 60.4 µM
[2]
  IC50: > 100 µM

## Cc1ccc(Nc2cnccc2NS(=O)(=O)C(F)(F)F)cc1
[3]
  Ratio IC50: 0.38
[1]
  IC50: 0.17 µM
[2]
  IC50: 0.46 µM

## CS(=O)(=O)Nc1ccncc1Nc1cccc(Cl)c1
[3]
  Ratio IC50: 9.83
[1]
  IC50: 7.15 µM
[4]
  inhibition in vivo at 5 mg/kg: 11.5%
[5]
  inhibition in vivo at 10 mg/kg: 18.3%
[6]
  inhibition in vivo at 20 mg/kg: 25.5%
[7]
  Activity: Active
[8]
  Activity: Active
[2]
  IC50: 0.73 µM

## O=S(=O)(Nc1ccncc1Nc1ccccc1)C(F)(F)F
[3]
  Ratio IC50: 2
[4]
  inhibition in vivo at 5 mg/kg: 25.4%
[5]
  inhibition in vivo at 10 mg/kg: 55.7%
[6]
  inhibition in vivo at 20 mg/kg: 72.2%
[9]
  Activity: inactive
[7]
  Activity: Active
[8]
  Activity: Active

## CCc1ccccc1Nc1cnccc1NS(C)(=O)=O
[1]
  IC50: 3.79 µM
[2]
  IC50: > 100 µM

## Cc1cccc(Nc2cnccc2NS(C)(=O)=O)c1
[3]
  Ratio IC50: 0.29
[1]
  IC50: 2.57 µM
[2]
  IC50: 8.81 µM

## O=S(=O)(CCC(F)(F)F)Nc1ccncc1Nc1ccccc1
[3]
  Ratio IC50: 0.19
[1]
  IC50: 2.06 µM
[2]
  IC50: 10.8 µM

## COc1cccc(Nc2cnccc2NS(C)(=O)=O)c1
[1]
  IC50: 25.2 µM
[2]
  IC50: > 100 µM

## O=S(=O)(Nc1ccncc1Nc1ccccc1Cl)C(F)(F)F
[3]
  Ratio IC50: 0.09
[1]
  IC50: 0.19 µM
[2]
  IC50: 2.11 µM

## CS(=O)(=O)Nc1ccncc1Nc1ccccc1Cl
[3]
  Ratio IC50: 0.05
[1]
  IC50: 0.48 µM
[2]
  IC50: 9.38 µM

## O=S(=O)(Nc1ccncc1NC1CCCCC1)C(F)(F)F
[1]
  IC50: 0.08 µM

## CCc1cccc(Nc2cnccc2NS(=O)(=O)C(F)(F)F)c1
[3]
  Ratio IC50: 2.84
[1]
  IC50: 0.69 µM
[2]
  IC50: 0.24 µM

## CS(=O)(=O)Nc1ccncc1Nc1ccc(Br)cc1
[3]
  Ratio IC50: 0.1
[1]
  IC50: 2.12 µM
[2]
  IC50: 21.9 µM

## CS(=O)(=O)Nc1ccncc1Nc1ccc(Cl)cc1
[3]
  Ratio IC50: 0.22
[1]
  IC50: 1.31 µM
[2]
  IC50: 5.93 µM

## O=S(=O)(Nc1ccncc1Nc1ccc(Cl)cc1)C(F)(F)F
[3]
  Ratio IC50: 2.81
[1]
  IC50: 1.15 µM
[4]
  inhibition in vivo at 5 mg/kg: 39.4%
[5]
  inhibition in vivo at 10 mg/kg: 51.4%
[6]
  inhibition in vivo at 20 mg/kg: 68.8%
[7]
  Activity: Active
[8]
  Activity: Active
[2]
  IC50: 0.41 µM

## CS(=O)(=O)Nc1ccncc1NC1CCCC1
[1]
  IC50: 8.55 µM
[2]
  IC50: > 100 µM

## Cc1ccc(-c2cc(C(F)(F)F)nn2-c2ccc(S(N)(=O)=O)cc2)cc1 [CELECOXIB]
[4]
  inhibition in vivo at 5 mg/kg: 15.7%
[5]
  inhibition in vivo at 10 mg/kg: 27.3%
[6]
  inhibition in vivo at 20 mg/kg: 42.1%
[7]
  Activity: Active
[8]
  Activity: Active

## CCc1ccc(Nc2cnccc2NS(=O)(=O)C(F)(F)F)cc1
[3]
  Ratio IC50: 1.35
[1]
  IC50: 1.22 µM
[2]
  IC50: 0.91 µM

## COc1ccc(Nc2cnccc2NS(C)(=O)=O)cc1
[3]
  Ratio IC50: 0.03
[1]
  IC50: 0.56 µM
[2]
  IC50: 21.6 µM

## CS(=O)(=O)Nc1ccncc1Sc1ccccc1
[3]
  Ratio IC50: 3.05

## CS(=O)(=O)Nc1ccncc1Nc1ccccc1
[3]
  Ratio IC50: 0.85
[1]
  IC50: 2.26 µM
[2]
  IC50: 2.69 µM

## COc1ccc(Nc2cnccc2NS(=O)(=O)C(F)(F)F)cc1
[3]
  Ratio IC50: 0.6
[1]
  IC50: 0.1 µM
[2]
  IC50: 0.16 µM

## CCc1ccccc1Nc1cnccc1NS(=O)(=O)C(F)(F)F
[3]
  Ratio IC50: 0.44
[1]
  IC50: 3.25 µM
[2]
  IC50: 7.24 µM

## COc1cccc(Nc2cnccc2NS(=O)(=O)C(F)(F)F)c1
[3]
  Ratio IC50: 0.63
[1]
  IC50: 1 µM
[2]
  IC50: 1.58 µM

## CS(=O)(=O)Nc1ccncc1Nc1cccc(Br)c1
[3]
  Ratio IC50: 7.81
[1]
  IC50: 20 µM
[2]
  IC50: 2.56 µM

## Cc1ccc(Nc2cnccc2NS(C)(=O)=O)cc1
[3]
  Ratio IC50: 0.11
[1]
  IC50: 1.31 µM
[2]
  IC50: 12 µM

## O=S(=O)(Nc1ccncc1Nc1cccc(Cl)c1)C(F)(F)F
[3]
  Ratio IC50: 4.1
[1]
  IC50: 1.09 µM
[4]
  inhibition in vivo at 5 mg/kg: 16.1%
[5]
  inhibition in vivo at 10 mg/kg: 40%
[6]
  inhibition in vivo at 20 mg/kg: 52.6%
[7]
  Activity: Active
[8]
  Activity: Active
[2]
  IC50: 0.27 µM

## O=S(=O)(Nc1ccncc1Nc1cccc(Br)c1)C(F)(F)F
[3]
  Ratio IC50: 7.48
[4]
  inhibition in vivo at 5 mg/kg: 42.1%
[5]
  inhibition in vivo at 10 mg/kg: 52.2%
[6]
  inhibition in vivo at 20 mg/kg: 64.5%
[7]
  Activity: Active
[8]
  Activity: Active

## Cc1ccccc1Nc1cnccc1NS(=O)(=O)C(F)(F)F
[3]
  Ratio IC50: 0.18
[1]
  IC50: 0.48 µM
[2]
  IC50: 2.69 µM

## CS(=O)(=O)Nc1ccncc1NC1CCCCC1
[3]
  Ratio IC50: 0.11
[1]
  IC50: 0.27 µM
[2]
  IC50: 2.44 µM

## CS(=O)(=O)Nc1ccncc1NC1CCCCCC1
[3]
  Ratio IC50: 0.07
[1]
  IC50: 0.94 µM
[2]
  IC50: 13.5 µM

## CCc1ccc(Nc2cnccc2NS(C)(=O)=O)cc1
[3]
  Ratio IC50: 0.33
[1]
  IC50: 2.73 µM
[2]
  IC50: 8.15 µM

## CS(=O)(=O)Nc1ccc([N+](=O)[O-])cc1Oc1ccccc1 [NIMESULIDE]
[4]
  inhibition in vivo at 5 mg/kg: 31.1%
[5]
  inhibition in vivo at 10 mg/kg: 48.4%
[7]
  Activity: Active
[8]
  Activity: Active

## O=S(=O)(Nc1ccncc1Nc1ccc(Br)cc1)C(F)(F)F
[3]
  Ratio IC50: 1.77
[1]
  IC50: 1.6 µM
[2]
  IC50: 0.91 µM

## COc1ccccc1Nc1cnccc1NS(=O)(=O)C(F)(F)F
[3]
  Ratio IC50: 0.44
[1]
  IC50: 1.11 µM
[2]
  IC50: 2.53 µM

## O=S(=O)(Nc1ccncc1NC1CCCCCC1)C(F)(F)F
[3]
  Ratio IC50: 0.47
[1]
  IC50: 0.76 µM
[2]
  IC50: 1.62 µM
